# Article PMC3076632 (Journal of medicinal chemistry, 2011)
# pEC50: −log10 of the molar value.
# What was measured:
# Format in all cases: cell-based
# human Nod1 = target: T1, human Nod1 (Homo sapiens, UniProt Q9Y239); assay: NF-κB induction in HEK-Blue cells; conditions: for Nod1-agonistic activity (in words): primary screen, NF-κB induction
# T1 sequence (Q9Y239 1-953): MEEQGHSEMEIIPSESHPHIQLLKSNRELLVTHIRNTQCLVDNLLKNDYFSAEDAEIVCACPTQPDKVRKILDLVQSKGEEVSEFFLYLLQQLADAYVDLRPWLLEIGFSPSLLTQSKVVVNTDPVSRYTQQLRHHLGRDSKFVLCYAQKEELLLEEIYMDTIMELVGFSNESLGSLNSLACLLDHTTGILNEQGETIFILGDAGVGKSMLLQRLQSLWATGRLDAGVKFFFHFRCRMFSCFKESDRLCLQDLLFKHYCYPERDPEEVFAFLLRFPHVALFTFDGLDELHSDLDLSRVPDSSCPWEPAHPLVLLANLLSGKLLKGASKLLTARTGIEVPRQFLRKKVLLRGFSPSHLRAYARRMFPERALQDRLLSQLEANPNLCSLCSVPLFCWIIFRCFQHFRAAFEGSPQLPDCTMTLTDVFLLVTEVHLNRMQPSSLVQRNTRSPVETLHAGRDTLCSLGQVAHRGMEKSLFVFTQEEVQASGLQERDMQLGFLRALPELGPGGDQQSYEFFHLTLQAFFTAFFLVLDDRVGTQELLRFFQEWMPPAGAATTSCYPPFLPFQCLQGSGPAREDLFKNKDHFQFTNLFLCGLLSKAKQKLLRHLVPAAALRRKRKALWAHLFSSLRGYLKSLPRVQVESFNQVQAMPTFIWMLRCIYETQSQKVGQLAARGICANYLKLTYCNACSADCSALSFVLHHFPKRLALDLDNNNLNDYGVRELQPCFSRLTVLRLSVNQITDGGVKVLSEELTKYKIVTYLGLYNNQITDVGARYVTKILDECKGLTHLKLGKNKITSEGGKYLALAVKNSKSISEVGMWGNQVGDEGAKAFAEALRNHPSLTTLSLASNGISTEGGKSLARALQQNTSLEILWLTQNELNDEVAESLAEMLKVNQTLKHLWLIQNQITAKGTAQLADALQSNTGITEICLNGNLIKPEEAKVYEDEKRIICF
# Procedure, shortened: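 HEK-Blue cells stably express secreted alkaline phosphatase (sAP) under NF-κB/AP-1 promoters. Cells were grown to confluency, then exposed to graded concentrations of test compound. Extracellular sAP in the supernatant, taken as proportional to Nod1-mediated NF-κB induction, was measured spectrophotometrically at 620 nm with an alkaline phosphatase-specific chromogen in the detection medium.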
# [1] = tested on: CD11b in the granulocytic population in whole human blood; assay: CD11b flow cytometric assay in whole human blood; conditions: ex vivo whole human blood, granulocytes, 1 hour at 37°C, flow cytometry
# Procedure, shortened: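 Fresh anticoagulated whole human blood was incubated with graded dilutions of test compound for 1 h at 37°C, with saline negative controls. Samples were chilled on ice for 15 min, then stained with anti-CD11b/Mac-1 antibody for 30 min on ice so that only surface CD11b was labelled. Erythrocytes were lysed and leukocytes fixed in one step in pre-warmed lyse/fix buffer, then washed twice (200 g, 5 min). Single-colour PE flow cytometry, 20,000 gated events.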
# [2] = tested on: p38 MAPK in the granulocytic population in whole human blood; assay: Phosflow flow cytometric assay for p38MAPK in whole human blood; conditions: ex vivo whole human blood, granulocytes, 15 minutes at 37°C, flow cytometry
# Procedure, shortened: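 Heparinised fresh whole human blood was exposed to graded concentrations of test compound in saline for 15 min at 37°C. One-step erythrocyte lysis and leukocyte fixation, wash (500 g, 8 min), permeabilisation in ice-cold methanol for 30 min, two PBS washes. Staining for 60 min with PE-anti-phospho-p38 (pT180/pY182) mAb or matched PE mouse IgG1κ isotype control. Single-colour PE flow cytometry, 20,000 gated events.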
# Human PBMCs = assay: Transcriptomal profiling; conditions: 20 μg/mL
# Procedure, shortened: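 PBMCs from fresh heparinised human blood were stimulated with test compound at 20 μg/mL for 2 h; total RNA was extracted from treated and negative-control samples. 4 μg RNA per sample was hybridised to U133 plus 2.0 arrays. Chips passed QC (5′/3′ ratio < 3.0), were scaled to target intensity 500 and normalised, with absent-call genes filtered. Differential expression was defined as ≥2-fold change versus negative control.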
compound,measurement,setting,value
"CCCCCCCCCCCC(=O)N[C@H](CCC(=O)NCCCCCN)C(=O)O [Compound 69, (R)-5-((5-Aminopentyl)amino)-2-dodecanamido-5-oxopentanoic acid]",Nod1-agonistic activity (in words),human Nod1,abrogation of activity
"CCCCCCCCCCCC(=O)N[C@H](CCC(=O)NC(CCCCC(=O)O)C(=O)O)C(=O)O (stereo partly drawn) [Compound 67, 2-((R)-4-carboxy-4-dodecanamidobutanamido)heptanedioic acid]",Nod1-agonistic activity (in words),human Nod1,abrogation of activity
"CCCCCCCCCCCC(=O)N[C@H](CCC(=O)N[C@H](CCCCN)C(=O)O)C(=O)O [Compound 73, (R)-6-Amino-2-((R)-4-carboxy-4-dodecanamidobutanamido) hexanoic acid]",Nod1-agonistic activity (in words),human Nod1,bereft of any activity
"N[C@H](CCC(=O)N[C@H](CCC[C@H](N)C(=O)O)C(=O)O)C(=O)O [γ-glutamyl-meso-diaminopimelic acid, reference compound]",CD11b upregulation (in words),[1],inactive
same,Nod1-agonistic activity (in words),human Nod1,inactive
same,p38 MAPK upregulation (in words),[2],inactive
"CCCCCCCCCCCC(=O)N[C@H](CCC(=O)NC(CCCC(N)C(=O)O)C(=O)O)C(=O)O (stereo partly drawn) [Compound 16, 2-Amino-6-((R)-4-carboxy-4-dodecanamidobutanamido) heptanedioic acid]",CD11b upregulation (in words),[1],upregulated in a dose-dependent manner
same,pEC50,human Nod1,~10.52
same,p38 MAPK upregulation (in words),[2],upregulated in a dose-dependent manner
"CCCCCCCCCCCCN(CCCCCCCCCCCC)[C@H](CCC(=O)NC(CCCC(N)C(=O)O)C(=O)O)C(=O)O (stereo partly drawn) [Compound 27, 2-Amino-6-((R)-4-carboxy-4-(didodecylamino)butanamido) heptanedioic acid]",CD11b upregulation (in words),[1],more potent than 16
same,pathway analysis of induced gene transcripts (in words),Human PBMCs; IPA pathway analysis,activation of pathways involving signaling mediated by Triggering Receptor Expressed on Myeloid Cells 1
same,"Fold change IL1B (interleukin 1, beta), up","Human PBMCs; probe set 39402_at, two hours, up",4.45 fold
same,"Fold change IL1RN (interleukin 1 receptor antagonist), up","Human PBMCs; probe set 212659_s_at, two hours, up",8.19 fold
same,"Fold change IL1RN (interleukin 1 receptor antagonist), up","Human PBMCs; probe set 216243_s_at, two hours, up",7.54 fold
same,"Fold change IL1RN (interleukin 1 receptor antagonist), up","Human PBMCs; probe set 216244_at, two hours, up",8.27 fold
same,p38 MAPK upregulation (in words),[2],more potent than 16
